Test results: ChEMBL document CHEMBL5674889, “Enhanced JunD/RSK3 signalling due to loss of BRD4/FOXD3/miR-548d-3p axis determines BET inhibition resistance” (2020)
Active and inactive are the calls of the source. The rule behind the calls is not given here.

What was measured:
[1] = tested on: BT-549; experiment: Antiproliferative activity in human RPS6KA2 expressed in JUND knock-down BT-549 cells assessed as inhibition of cell growth at 1 uM by CCK-8 assay; type: functional, cell-based
[2] = tested on: MDA-MB-231; experiment: Antiproliferative activity in human MDA-MB-231 cells assessed as inhibition of cell growth at 1 uM by CCK-8 assay; type: functional, cell-based
[3] = tested on: BT-549; experiment: Effect on human BT-549 cells assessed as RSK3 protein expression at 1 uM for 24 hrs by Western blot analysis; type: functional, cell-based
Method in brief: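 Western blot for RSK3 in MDA-MB-231 and BT549 cells treated with DMSO or 1 μM for 0, 12 and 24 h. Antibody used at 1:1000.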

[4] = tested on: MDA-MB-231; experiment: Induction of apoptosis in human MDA-MB-231 cells expressing vector control assessed as viable cells at 1 uM by Annexin V-FITC flow cytometric analysis (reference value: 91.91%); type: functional; settings: read-out: Activity
Method in brief: (§1)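 Stable clones (vector, RSK3-overexpressing or RPS6KA2-knockdown) treated ± JQ1 1 μM. Cells washed twice in PBS, resuspended at 1 × 10^6 cells/ml in binding buffer, stained with Annexin V-FITC and propidium iodide for 10 min at room temperature in the dark, then read by flow cytometry. Three independent experiments; one-way ANOVA.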

[5] = tested on: MDA-MB-231; experiment: Antiproliferative activity in human JUND-overexpressing MDA-MB-231 cells assessed as tumor sphere formation at 1 uM by Tumor sphere assay; type: functional, cell-based
[6] = tested on: BT-549; experiment: Antiproliferative activity in human JUND-overexpressing BT-549 cells assessed as cell viability at 1 uM by CellTiter-Glo luminescent cell viability assay; type: functional, cell-based
Method in brief: (§2)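 Stable JUND-knockdown (shRNA, puromycin 1.0 μg/ml selection) or JUND-overexpressing clones and vector controls, seeded 3000 cells/well and adhered overnight, then given DMSO or JQ1 (1 μM) for 48 h. Read-out CellTiter-Glo luminescence normalized to DMSO control; triplicates, mean ± SD, one-way ANOVA.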

[7] = tested on: MDA-MB-231; experiment: Antiproliferative activity in human JUND-knockdown MDA-MB-231 cells assessed as cell viability at 1 uM by CellTiter-Glo luminescent cell viability assay; type: functional, cell-based; method in brief: as §2
[8] = tested on: BT-549; experiment: Antiproliferative activity in human JUND-knockdown BT-549 cells assessed as cell viability at 1 uM by CellTiter-Glo luminescent cell viability assay; type: functional, cell-based; method in brief: as §2
[9] = tested on: MDA-MB-231; experiment: Effect on human RPS6KA2-knockdown MDA-MB-231 cells assessed as RSK3 protein expression at 1 uM by Western blot analysis; type: functional, cell-based
[10] = tested on: MDA-MB-231; experiment: Effect of human RSK3-overexpressing MDA-MB-231 cells assessed as suppression of tumour sphere formation at 1 uM by Tumour sphere assay; type: functional, cell-based
[11] = tested on: BT-549; experiment: Effect on human JUND-knockdown BT-549 cells assessed as reduction of RSK3 protein expression at 1 uM by Western blot analysis; type: functional, cell-based
Method in brief: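 RSK3 and JunD were probed by western blot in JUND-knockdown or JUND-overexpressing stable clones and their controls, all selected with puromycin 1.0 μg/ml. Antibodies used at 1:1000.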

[12] = tested on: MDA-MB-231; experiment: Induction of apoptosis in human MDA-MB-231 cells at 1 uM by FACS assay; type: functional, cell-based; method in brief: as §1
[13] = tested on: MDA-MB-231; experiment: Induction of apoptosis in human RPS6KA2-knockdown MDA-MB-231 cells at 1 uM by FACS assay; type: functional, cell-based; method in brief: as §1
[14] = tested on: MDA-MB-231; experiment: Antitumor activity against human MDA-MB-231 cells xenografted in BALB/c nude mouse assessed as reduction in tumor weight at 35 mg/kg/day, sc administered every 2 days; type: functional, organism-based; settings: time 2.0 day
Method in brief: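 Female BALB/c nude mice aged 4–6 weeks received 1 × 10^6 MDA-MB-231 control or knockdown cells subcutaneously, n = 7 per group. Dosing at 35 mg/kg every 2 days began at an average tumour volume of 90 mm3. Tumours were weighed after 25 days.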

[15] = tested on: BT-549; experiment: Antiproliferative activity in human BT-549 cells assessed as cell growth in the presence of miR-548d-3p inhibitor at 1 uM by CCK-8 assay; type: functional, cell-based
Method in brief: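 BLBC cells transfected with miR-548d-3p mimic or inhibitor, with or without JQ1; growth read by CCK-8 assay relative to DMSO-treated control, seeded at 3000/well. Triplicates, mean ± SD, one-way ANOVA.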

[16] = tested on: MDA-MB-231; experiment: Inhibition of FOXD3/-BRD4 protein-protein interaction in human MDA-MB-231 cells at 1 uM by Co-immunoprecipitation analysis; type: cell-based
Method in brief: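 Endogenous FOXD3 or BRD4 pulled down from MDA-MB-231 lysates with specific antibodies; partner detected by western blot.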

[17] = tested on: BT-549; experiment: Antiproliferative activity in human FOXD3-knockdown BT-549 cells co-silenced with shRNA of JUND assessed as cell growth at 1 uM by CCK-8 assay; type: functional, cell-based
[18] = tested on: MDA-MB-231; experiment: Antiproliferative activity in human FOXD3-knockdown MDA-MB-231 cells co-silenced with shRNA of JUND assessed as cell growth at 1 uM by CCK-8 assay; type: functional, cell-based
[19] = tested on: MDA-MB-231; experiment: Antiproliferative activity in human MDA-MB-231 cells assessed as cell growth in the presence of lapatinib at 1 uM by CellTiter-Glo luminescent cell viability assay; type: functional, cell-based
Method in brief: (§3)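 BLBC cells seeded at 3000/well, adhered overnight, then exposed to JQ1 (1 μM) with or without an EGFR inhibitor (1 μM) for 48 h; control and RPS6KA2-shRNA clones tested. Viability by CellTiter-Glo luminescence, background-subtracted and normalized to DMSO-treated control; triplicates, mean ± SD, one-way ANOVA against JQ1 alone.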

[20] = tested on: BT-549; experiment: Antiproliferative activity in human BT-549 cells assessed as cell growth in the presence of osimertinib at 1 uM by CellTiter-Glo luminescent cell viability assay; type: functional, cell-based; method in brief: as §3
[21] = tested on: BT-549; experiment: Antiproliferative activity in human RPS6KA2-knockdown BT-549 cells assessed as cell growth at 1 uM by CCK-8 assay; type: functional, cell-based
[22] = tested on: BT-549; experiment: Antiproliferative activity in human JunD-overexpressing BT-549 cells assessed as cell growth in the presence of osimertinib at 1 uM by CCK-8 assay; type: functional, cell-based
[23] = tested on: BT-549; experiment: Antiproliferative activity in human BT-549 cells assessed as cell growth for 48 hrs in the presence of osimertinib at 1 uM by CCK-8 assay; type: functional, cell-based
Method in brief: (§4)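 Cells seeded 3000/well, adhered overnight, treated with JQ1 (1 μM) with or without osimertinib (1 μM) for 48 h; growth by CCK-8 kit, normalized to DMSO-treated control; triplicates, mean ± SD, one-way ANOVA.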

[24] = tested on: MDA-MB-231; experiment: Antiproliferative activity in human MDA-MB-231 cells assessed as cell growth for 48 hrs in the presence of osimertinib at 1 uM by CCK-8 assay; type: functional, cell-based; method in brief: as §4
[25] = tested on: BT-549; experiment: Induction of apoptosis in human BT-549 cells in the presence of osimertinib at 1 uM by flow cytometry analysis; type: functional, cell-based
Method in brief: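 Cells given JQ1 and/or osimertinib, then stained with Annexin V-FITC plus propidium iodide (10 min, room temperature, dark; 1 × 10^6 cells/ml in binding buffer after two PBS washes) and analysed by flow cytometry; one-way ANOVA.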

[26] = tested on: MDA-MB-231; experiment: Antiproliferative activity in human MDA-MB-231 cells assessed as inhibited cell growth at 1 uM by CCK-8 assay; type: functional, cell-based
[27] = tested on: MDA-MB-231; experiment: Induction of apoptosis in human MDA-MB-231 cells expressing vector control assessed as early apoptotic cells at 1 uM by Annexin V-FITC flow cytometric analysis (reference value: 4.02%); type: functional; method in brief: as §1

Cc1sc2c(c1C)C(c1ccc(Cl)cc1)=N[C@@H](CC(=O)OC(C)(C)C)c1nnc(C)n1-2
Activity [1]: Active | Activity [2]: Active | Activity [3]: Active | viability at 1 µM [4]: 76.7% | Activity [5]: Active | Activity [6]: Active | Activity [7]: Active | Activity [8]: Active | Activity [9]: Active | Activity [10]: Active | Activity [11]: Active | Activity [12]: Active | Activity [13]: Active | Activity [14]: Active | Activity [15]: Active | inhibition [16]: Active | Activity [17]: Active | Activity [18]: Active | Activity [19]: Active | Activity [20]: Active | Activity [21]: Active | Activity [22]: Active | Activity [23]: Active | Activity [24]: Active | Activity [25]: Active | Activity [26]: Active | Activity [27]: 16.3%
